Experiment [1] has as its system acetylated histone H3 and H4. The experiment is described as follows: Western blot of histone H3 and H4 acetylation. The following applies: for H4 acetylation: 639-V, inhibitor IC50, 72 h. Type of experiment: cell-based, human. The method in brief: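 Histone acetylation checked after 72 h inhibitor or DMSO treatment. 1 μg of each sample run on 15% SDS-PAGE and transferred to PVDF. Probed for acetylated H3 (1:2,000), total H3 (1:1,000), acetylated H4 (1:1,000) and total H4 (1:500). Blocking in 5% milk/TBST, primary 1 h at room temperature or overnight at 4°C, HRP-conjugated secondaries.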

The test system of experiment [2] is UM-UC-3. The experiment in a line: Colony forming assay, UM-UC-3. The experiment is classed as cell-based, human. The following applies: UM-UC-3, 72 h treatment at IC50 concentrations. The method in brief: (§1)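 After a single 72 h inhibitor or DMSO treatment, cells were replated at 500 to 1,000 cells per well in 6-well plates and grown 10 days. Then PBS-washed, fixed briefly in 50% methanol and 10 min in 100% methanol, and Giemsa-stained. Colony number and size measured by image analysis against the DMSO control.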

Experiment [3] relates to thymidylate synthase (TS). The experiment is described as follows: Western blot of thymidylate synthase in UCCs. Type of experiment: cell-based, human. The following applies: inhibitor IC50, 72 h.
Experiment [4] has as its system VM-CUB1. The experiment is described as follows: CellTiter-Glo ATP cell viability assay, VM-CUB1. The following applies: VM-CUB1, 72 h of HDAC8 inhibitor treatment. Type of experiment: cell-based, human. Put shortly:
(§2)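 UCCs kept in DMEM GlutaMAX-I plus 10% FCS at 37°C, 5% CO2. Cells seeded in 96-well plates and grown 24 h, then given one treatment at the indicated inhibitor concentrations (10 mM DMSO stock) or DMSO for 72 h. Viable cells read as total cellular ATP by CellTiter-Glo luminescence. IC50 and dose-response curves fitted by non-linear regression.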

The subject of experiment [5] is RT-112. The experiment in a line: CellTiter-Glo ATP cell viability assay, RT-112. The experiment is classed as cell-based, human. The following applies: RT-112, 72 h of HDAC8 inhibitor treatment. The method in brief:
as §2

The test system of experiment [6] is UM-UC-3. The experiment in a line: CellTiter-Glo ATP cell viability assay, UM-UC-3. Type of experiment: cell-based, human. The following applies: UM-UC-3, 72 h of HDAC8 inhibitor treatment. Put shortly: as §2
The test system of experiment [7] is p21. The experiment in a line: Western blot of p21 in UCCs. Type of experiment: cell-based, human.
The subject of experiment [8] is HDAC6. The following applies: in vitro; cited from earlier work.
For experiment [9], the system named is RT-112. The experiment is described as follows: Colony forming assay, RT-112. Type of experiment: cell-based, human. The following applies: RT-112, 72 h treatment at IC50 concentrations. Put shortly:
as §1

Experiment [10] concerns SW-1710. The experiment in a line: CellTiter-Glo ATP cell viability assay, SW-1710. Type of experiment: cell-based, human. The following applies: SW-1710, 72 h of HDAC8 inhibitor treatment. Put shortly: as §2
Experiment [11] relates to Normal Uroepithelial Control. The experiment in a line: CellTiter-Glo ATP cell viability assay, normal uroepithelial control. The experiment is classed as cell-based, human. As to conditions: 72 h of HDAC8 inhibitor treatment. Put shortly:
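Normal urothelial cells isolated from ureters after nephrectomy, grown in keratinocyte serum-free medium with 0.25 ng/ml EGF and 12.5 μg/ml bovine pituitary extract. Seeded in 96-well plates for 24 h, then treated once with the indicated inhibitor concentrations (10 mM DMSO stock) or DMSO for 72 h. Read by CellTiter-Glo total-ATP luminescence. IC50 from non-linear regression.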

For experiment [12], the system named is acetylated α-tubulin. The experiment is described as follows: Western blot of acetylated α-tubulin in UCCs. Type of experiment: cell-based, human. As to conditions: all cell lines, inhibitor IC50, 72 h.
Experiment [13] has as its system UM-UC-3. The experiment is described as follows: Wound healing migration assay, UM-UC-3. As to conditions: UM-UC-3, IC50 concentrations, especially after 6 - 12 h. The experiment is classed as cell-based, human.
For experiment [14], the system named is VM-CUB1. The experiment in a line: Colony forming assay, VM-CUB1. The experiment is classed as cell-based, human. The following applies: VM-CUB1, 72 h treatment at IC50 concentrations. Put shortly: as §1
Experiment [15] has as its system 639-V. The experiment is described as follows: CellTiter-Glo ATP cell viability assay, 639-V. The experiment is classed as cell-based, human. As to conditions: 72 h of HDAC8 inhibitor treatment. The method in brief: as §2
The subject of experiment [16] is urothelial cancer cell lines (UCCs). The experiment is described as follows: CellTiter-Glo ATP cell viability assay, urothelial cancer cell line panel. The experiment is classed as cell-based, human. The following applies: 72 h inhibitor treatment. The method in brief:
as §2

Experiment [17] deals with SW-1710. The experiment is described as follows: Colony forming assay, SW-1710. Type of experiment: cell-based, human. As to conditions: SW-1710, 72 h treatment at IC50 concentrations. Put shortly:
as §1

Experiment [18] deals with 639-V. The experiment in a line: Colony forming assay, 639-V. As to conditions: 72 h treatment at IC50 concentrations. Type of experiment: cell-based, human. Put shortly: as §1
The test system of experiment [19] is urothelial cancer cell lines (UCCs). The experiment in a line: Cell cycle analysis by flow cytometry. As to conditions: for G1-fraction / G2/M-arrest: VM-CUB1, SW-1710, 639-V and UM-UC-3 cells, inhibitor IC50, 72 h; for sub-G1 fraction: VM-CUB1 and SW-1710, inhibitor IC50, 72 h. Type of experiment: cell-based, human. Put shortly: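 UCCs grown in DMEM GlutaMAX-I with 10% FCS at 37°C and 5% CO2. One inhibitor dose was given 24 h after seeding (10 mM DMSO stock), with DMSO as solvent control and the pan-HDAC inhibitor SAHA (2.5 μM). After 72 h, attached and floating cells were stained in PI buffer (50 μg/ml PI, 0.1% sodium citrate, 0.1% Triton X-100) and run on flow cytometry. Sub-G1 counted as apoptotic.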

Experiment [20] relates to HDAC1, HDAC2 and HDAC3. The experiment in a line: Expression of other class I HDACs. The experiment is classed as cell-based, human. As to conditions: SW-1710 and VM-CUB1 cells, inhibitor IC50, 72 h, western blot.
In experiment [21] the test system is VM-CUB1. The experiment in a line: Wound healing migration assay, VM-CUB1. The experiment is classed as cell-based, human. The following applies: VM-CUB1, IC50 concentrations, especially after 6 - 12 h.
Experiment [22] concerns PARP. The experiment is described as follows: Western blot of PARP cleavage in UCCs. Type of experiment: cell-based, human. As to conditions: SW-1710, inhibitor IC50, 72 h.
The mark [23] stands for this setting: VM-CUB1, SW-1710 and UM-UC-3 cells.
Setting [24] is: SW-1710 and 639-V, inhibitor IC50, 72 h.

In the case of `O=C(CCCCCCC(=O)Nc1ccccc1)NO` [SAHA, suberoylanilide hydroxamic acid, reference compound], in [1] (SAHA control), the “histone H3 or H4 acetylation” value was “led to a change”.
For `O=C(/C=C/Cc1cccc2ccccc12)NO` [Compound 5, δ-naphtyl-trans 2-butenoil hydroxamic acid], the clonogenic growth entry in experiment [2] is reported as “moderate reduction of colony numbers”; in [9] it was “moderate reduction of colony numbers”; in experiment [14], “completely abolished”; in [17], “no effect”; in [18], “moderate reduction of colony numbers”. Moreover, in experiment [1], the H4 acetylation entry was “slight increase”. In addition, the “expression of thymidylate synthase (TS)” value in experiment [3] (639-V and RT-112 cells) is given as “No effects”; in experiment [3] (setting [23]), “weakly reduced”. Further, the half-maximal inhibitory concentration (IC50) in experiment [4] was 18.7 µM; in experiment [5] it was 9.7 µM; in experiment [5] (listed as c5), roughly 9.7 µM; in experiment [6] it was 18.9 µM; in experiment [10], 20.8 µM; in [11] it was 24.2 µM. Also, the midpoint of inhibition in [15], the IC50, lay at 12.6 µM. In addition, the p21 expression result in experiment [7] (setting [24]) was “decreased”. Moreover, the “inhibition of HDAC6” value in experiment [8] is “do not inhibit HDAC6 efficiently”. Further, in experiment [12] (listed as c5), the “acetylated α-tubulin” value is “strong increase”. The “wound healing (relative scratch size) vs DMSO control” value in experiment [13] and in experiment [21] was “clear difference” throughout. For the same molecule, the “viability of all UCCs” value in experiment [16] is listed as “significantly reduced”. Besides, the G1-fraction result in experiment [19] is “significant decrease”. In addition, in experiment [19], the G2/M-arrest result is given as “indications of a G2/M-arrest”. In addition, the sub-G1 fraction result in experiment [19] was “significant increase”. The “protein expression of HDAC1 and HDAC2/3” value in experiment [20] is “slightly reduced”.
Take `O=C(NO)c1cccc2ccccc12` [Compound 2, 1-napthohydroxamic acid, reference compound]: the IC50 in experiment [4] was no less than 50 µM; in [5], no less than 50 µM; in experiment [5] (listed as c2), greater than 50 µM; in experiment [6], no less than 50 µM; in experiment [10], no less than 50 µM; in [11] it was no less than 50 µM. The molecule further had an IC50 in experiment [15] of no less than 50 µM. Moreover, the clonogenic growth entry in experiment [14] was “inhibited clonogenicity”.
Take `O=C(NO)c1ccc(-c2cccc3ccccc23)cc1` [Compound 6, 4-naphtyl-benzoil hydroxamic acid]: the clonogenic growth result is “most efficient” in [2]; “active” in experiment [9]; “most efficient” in experiment [14]; “active” in experiment [17]; “most efficient” in experiment [18]. For the same molecule, the H4 acetylation entry in experiment [1] is recorded as “slight increase”. In addition, the “expression of thymidylate synthase (TS)” value in [3] (639-V and RT-112 cells) was “No effects”; in [3] (setting [23]), “weakly reduced”. In addition, the IC50 was 16 µM in experiment [4]; 9.1 µM in [5]; roughly 9.1 µM in [5] (listed as c6); 18.2 µM in experiment [6]; 18.8 µM in experiment [10]; 10.2 µM in experiment [11]. In [15], this molecule came in with an IC50 of 18.6 µM. For the same molecule, the p21 expression result is “decreased” in experiment [7] (setting [24]) and “decreased” in [7] (UM-UC-3, inhibitor IC50, 72 h). In addition, in [8], the “inhibition of HDAC6” value is “do not inhibit HDAC6 efficiently”. The “cleavage of PARP” value in experiment [22] is listed as “Increased cleavage of PARP”. Moreover, the “acetylated α-tubulin” value in experiment [12] (listed as c6) is recorded as “strong increase”. The “wound healing (relative scratch size) vs DMSO control” value in experiment [13] and in experiment [21] was “clear difference” in each case. Also, the “viability of all UCCs” value in experiment [16] is “significantly reduced”. Besides, the G1-fraction entry in experiment [19] was “significant decrease”. Further, in experiment [19], the G2/M-arrest entry is “indications of a G2/M-arrest”. The sub-G1 fraction result in experiment [19] is “significant increase”. The “protein expression of HDAC1 and HDAC2/3” value in experiment [20] is “slightly reduced”.

The values above are taken from publication PMC4230422 (Journal of Experimental & Clinical Cancer Research : CR, 2014).
